Source: PubChem
Yeast life ext – compounds extending yeast replicative lifespan, primary screen, S. cerevisiae, OD615; S. cerevisiae growth with nicotinamide; deaD strain in restrictive glucose medium; inhibition of the nicotinamide effect, % at 10 µM; 130,000 compounds, 0.68% hits; AID 775, 2007;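 active = inhibition above a set limit, placed 3 SD over the median of all compounds, cut at about 26% in these data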
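Buffer or medium: CSMM-D glucose medium, restrictive; test system: modified budding yeast, DeaD strain; compound: single dose 10 µM compound, 0.25% DMSO; schedule: culture preincubation 4 h, compound exposure 48 h, both 30 °C; detection: optical density (absorbance) at 615 nm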
Measles CPE – compounds protecting cells from measles virus cytopathic effect, primary screen, measles RdRp inhibitor project, single point, MLSMR library, absorbance. Measles virus-infected cells, CPE protection. 140,000 compounds, 1.5% hits. protection (pct of control), % at 4 µM; in the data active = protection mostly above about 24%, no sharp cut-off; inactive = mostly below about 26%
sdo1 growth – growth rescue of sdo1-depleted yeast, primary screen, S. cerevisiae, bone marrow failure model | S. cerevisiae sdo1-depleted JHY4D growth rescue, OD600 30 h; active compounds read high; pdr5 snq2 efflux-pump mutant strain | z-score at 10 µM | 140,000 compounds, 0.21% hits;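 active = z-score above 3 at both the 24 hr and the 30 hr optical density reads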
RAM network inh – inhibitors of the yeast RAM network, primary screen, dse1pr::URA3 reporter, 5-FOA selection. S. cerevisiae dse1pr::URA3 reporter, 5-FOA growth OD615, 2 d; analog-sensitive cbk1-as2 kinase mutant strain. inhibition, % at 50 µM. 190,000 compounds, 1.8% hits. AID 868, 2007;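 active = inhibition above a set limit, 3 SD over mean compound inhibition, cut at about 8.4% in these data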;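 note: inhibition rescues growth on 5-FOA so higher OD means more RAM inhibition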
BB579 growth dn – growth inhibitors of yeast BB579 in restrictive medium, primary screen, yeast lifespan-shortening project, S. cerevisiae. OD615, 48 h. inhibition, % at 10 µM. AID 804, 2007. 140,000 compounds, 0.51% hits;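 active = inhibition above a set limit, 3 SD over the mean compound inhibition, cut at about 44% in these data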
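controls = amphotericin B 10 µg/mL, positive | assay system = DeaD yeast strain BB579 | schedule = 48 h compound exposure at 30 °C after 4 h preincubation | detection = OD615 turbidity measurement | medium = restrictive CSMM-D medium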
RAM efflux-def – 5-FOA growth of efflux-deficient control yeast, dose response, counter-screen for RAM network inhibitor project, S. cerevisiae, OD615; shares compounds with RAM network inh; S. cerevisiae efflux-deficient reporter strain, 5-FOA growth OD615, 2 days; max inhibition, %; 1,200 tested, under 10 active; call rule not given here
Large screens that a line does not name were inactive (follow-up assays come after a bar, where shown). Sampled rows, rich in hits. Any-hit rate of the full collection: about 3.8%.

Cc1cc(NC(=O)CCN2C(=O)C3C4CCC(C4)C3C2=O)c(C)cc1Br (stereo not given)	none
CC(C)(CNC(=S)NCCc1ccccc1)CNC(=S)NCCc1ccccc1	RAM network inh 15, BB579 growth dn 73 | RAM efflux-def inactive
Cc1ccc(C(=O)C(OC(=O)COc2ccccc2C)c2ccccc2)cc1 (stereo not given)	RAM network inh 14 | RAM efflux-def inactive
COc1ccc(/C=C/C(=O)c2ccccc2)cc1COc1ccc(F)cc1	RAM network inh 19 | RAM efflux-def inactive
Cc1ccc(Cl)cc1N1CCN(S(=O)(=O)c2ccc3c(c2)oc(=O)n3C)CC1	none
CCCNC(=O)CSC1=N/C(=C/c2ccc(F)cc2)C(=O)N1CC	none
CN1CCN(c2ccc(-c3ccnn3C(=O)Nc3cccc(C(F)(F)F)c3)cc2)CC1	none (no result: Yeast life ext, Measles CPE, sdo1 growth, BB579 growth dn)
CCCCOn1c(C)c(C(=O)OCC)c2c3no[n+]([O-])c3ccc21	RAM network inh 12 | RAM efflux-def inactive
CSc1ccc(Cl)c(C(=O)OCC(=O)Nc2ccccc2OC(F)F)c1	RAM network inh 16 | RAM efflux-def inactive
COc1cc(/C=C(\NC(=O)c2ccccc2)C(=O)Nc2cccc(O)c2)c([N+](=O)[O-])cc1OC	none
COc1ccc(C(=O)/C=C/c2ccc(OC)c(COc3ccccc3F)c2)cc1	RAM network inh 19 | RAM efflux-def inactive
CC[C@@H](C)[C@@H](C(=O)N1CCNCC1)n1cc(CCC(=O)O)nn1	none (no result: Yeast life ext, Measles CPE, sdo1 growth, BB579 growth dn)
CCc1ccc(C2C(C(=O)O)c3ccccc3C(=O)N2C)cc1 (stereo not given)	none
COc1cc(/C=C/C(=O)c2ccc(C)cc2)ccc1OCC#N	RAM network inh 13 | RAM efflux-def inactive
CC(=O)C(N=Nc1ccccc1)(Sc1nnc(-c2ccccc2)n1-c1ccccc1)C(=O)Nc1ccccc1 (stereo not given)	none
CCOc1ccc(-c2c(C(=O)N/N=C/c3ccc(OC)cc3)nnn2-c2nonc2N)cc1	RAM network inh 12 | RAM efflux-def inactive
COc1ccc(NC(=O)N2CCCC(c3nc(-c4ccc(C(C)C)cc4)no3)C2)cc1 (stereo not given)	RAM network inh 12 | RAM efflux-def inactive
Cc1ccc(O)c(C(=O)c2cnc3c(c2)c(C)nn3-c2ccccc2)c1	none
COc1cccc(NC(=S)NCc2ccc3c(c2)cc(C)n3C)c1	RAM network inh 12 (no result: Yeast life ext, Measles CPE, sdo1 growth, BB579 growth dn) | RAM efflux-def inactive
CCCn1c(SCC(=O)Nc2ccc(OC)cc2)nnc1-c1ccncc1	none
Nc1[nH]nc2c1NN(c1ccc(Cl)cc1Cl)N2	none
Cc1c(Cl)cccc1N1C(=O)CC(N(O)c2ccccc2)C1=O (stereo not given)	none
CCOc1cc(CNc2ccc(CNc3ncn[nH]3)cc2)ccc1OCc1ccccc1	RAM network inh 12 | RAM efflux-def inactive
C=CCOC(=O)C1=C(C)NC(C)=C(C(=O)OCC=C)C1/C=C/c1ccccc1	RAM network inh 15 | RAM efflux-def inactive
CCOc1cc(NC(=O)c2ccccn2)c(OCC)cc1NC(=O)c1ccc(C)cc1	RAM network inh 12 (no result: Yeast life ext, Measles CPE, sdo1 growth, BB579 growth dn) | RAM efflux-def inactive
N#C/C(=C\c1cn(CCOc2ccccc2)c2ccccc12)C(=O)NCC1CCCO1 (stereo not given)	RAM network inh 16 | RAM efflux-def inactive
COc1ccc(C(=O)N2CCN(Cc3nc(CC4CC4)no3)CC2)cc1	none (no result: Yeast life ext, Measles CPE, sdo1 growth, BB579 growth dn)
Clc1ccc(-c2nc(/C=N/N3CCOCC3)c3ccccn23)cc1	none (no result: Yeast life ext, Measles CPE, sdo1 growth, BB579 growth dn)
Nc1cc(S(=O)(=O)N2CCCCC2)ccc1Oc1ccccc1	none (no result: Yeast life ext, Measles CPE, sdo1 growth, BB579 growth dn)
CS(=O)(=O)c1ccc2nc(NC(NC(=O)c3ccco3)(C(F)(F)F)C(F)(F)F)sc2c1	none
Cc1ccccc1C(=O)OC1OC(=O)C(Cl)=C1N1CCOCC1 (stereo not given)	none
COc1ccc(C(C)(C)C)cc1NC(=O)COC(=O)c1cc(SC)ccc1Cl	RAM network inh 13 | RAM efflux-def inactive
COc1ccc(NC(=O)COC(=O)c2cc(SC)ccc2Cl)c(OC)c1	none
O=C(COc1ccccc1)OC(C(=O)c1ccccc1)c1ccccc1 (stereo not given)	RAM network inh 12 | RAM efflux-def inactive
O=C(NCCOc1ccccc1)C(=O)NCC1CCCO1 (stereo not given)	none (no result: Yeast life ext, Measles CPE, sdo1 growth, BB579 growth dn)
